Source: PubChem
Mdm2-MdmX inh – disrupts the human Mdm2-MdmX interaction; SaOS-2 split-luciferase Mdm2/MdmX complementation, luminescence; inhibition, % at 8 µM; hit rate 3% among 330,000; AID 485346;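 active means inhibition of at least 50% at 8 µM in the primary screen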
T cruzi inh – blocks replication of Trypanosoma cruzi | T. cruzi beta-gal in NIH3T3, luminescence, 90 h | inhibition, % (test concentration not listed) | AID 1885 | hit rate 1.4% among 300,000;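 active means mean inhibition across valid replicates above about 55%, limit read from the data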;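 further: signal also drops with host cell toxicity which is not excluded here; 0% = plate median of DMSO wells and 100% = zero luminescence signal; higher percent means less beta-gal luminescence so fewer parasites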
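Assay system: NIH/3T3 host cells with β-galactosidase reporter T. cruzi; input: 5,000 host fibroblasts per well; compound: single 50 nL compound addition per well in DMSO; timing: ≥90 h infection period, 3 h prior cell attachment; measured by: GalScreen β-gal luminescence, detergent lysis, 60 min; evaluation: percent inhibition of parasite-derived β-gal signal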
Beta cell apopt – blocks beta cell apoptosis. protection from apoptosis, % (test concentration not listed). hit rate 0.8% among 300,000. INS-1E cytokine-induced death, ATP luminescence, 48 h; percent of positive-control rescue, neutral wells zero;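 active means Every replicate reaches about 75%, or at least half do and their mean reaches it too, limit read from the data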;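 further: 0% = cytokine-treated negative control wells and 100% = positive control rescue; higher means more ATP so stronger rescue from cytokine killing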
SKKanGAS inh – blocks kanamycin growth of S. pyogenes SKKanGAS strain | hit rate 1.3% among 300,000 | inhibition, % at 7.5 µM | BacTiter-Glo, 6 h;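 active means mean replicate score, as percent of positive control median, at least 50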;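 further: strain carries kanamycin resistance gene driven by streptokinase promoter and grows in 40 µg/ml kanamycin; loss of luminescence reflects streptokinase promoter inhibition or plain growth inhibition; 0% = median of DMSO wells and 100% = positive control at its reference dose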
CSC inhib – blocks cancer stem cells; cancer stem cell-like cells viability, luminescence; inhibition, % at 7.5 µM; hit rate 1.1% among 300,000; in the data active means inhibition above about 75%; tested in HMLE shEcad cells
L major viab – Leishmania major promastigote growth inhibition. Leishmania major promastigotes, resazurin fluorescence viability. hit rate 9% among 200,000. inhibition, % at 10 µM; in the data active means inhibition above about 50%;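 further: promastigotes grown with compound for 44 hours at 28 °C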
* hit, by the source's call. The list is not random: actives were taken first. Their share in the collection is about 9.4%.

Screening Cc1ccc(NS(=O)(=O)c2cc(C(=O)Nc3cccc([N+](=O)[O-])c3)ccc2C)cc1 returned Mdm2-MdmX inh 42, T cruzi inh 25, Beta cell apopt 8, SKKanGAS inh 18, CSC inhib 35 and L major viab 67*.
For CC/C(O)=C1\C(=O)CC(c2ccccc2)CC1=NCCc1c(C)[nH]c2ccc(C)cc12 (stereo not given) the results were Mdm2-MdmX inh 37, T cruzi inh 37, Beta cell apopt 0, SKKanGAS inh 20, CSC inhib 24 and L major viab 73*.
COC(OC)C1Nc2ccccc2C(=O)N1c1ccc(F)cc1 (stereo not given) was read as Mdm2-MdmX inh 14.
For COCCn1c(C(=O)N2CCCC2)cc2c1C[C@H]1CN(C(=O)c3ccccc3)[C@@](Cc3ccc(F)cc3)(C(=O)OC)[C@@H]21 the results were Mdm2-MdmX inh -30, Beta cell apopt -8, CSC inhib 5 and L major viab 17.
O=C(/C=C/c1ccc([N+](=O)[O-])cc1)Nc1ncc([N+](=O)[O-])s1 was read as L major viab 83*.
Screening O=C(CSc1ccccc1)NCCCN1CCOCC1 returned Mdm2-MdmX inh -8, T cruzi inh 0, Beta cell apopt -10, SKKanGAS inh 1, CSC inhib -2 and L major viab 77*.
`CCOC(=O)Cn1c(=O)oc2cc(S(=O)(=O)N3CCc4ccccc43)ccc21` gave Mdm2-MdmX inh 7, T cruzi inh 13, Beta cell apopt 2, SKKanGAS inh -1, CSC inhib -15 and L major viab 60*.
`COc1ccccc1CN1CC(C(=O)NCCN(C)CCc2ccccc2)CCC1=O` (stereo not given) gave Mdm2-MdmX inh 18, T cruzi inh 60*, Beta cell apopt -6, SKKanGAS inh 4 and CSC inhib -9.
COc1ccccc1OCCn1ccnc1 was read as Mdm2-MdmX inh 10, T cruzi inh -9, Beta cell apopt -3, SKKanGAS inh 0 and CSC inhib 3.
For Cc1cccc(S(=O)(=O)N2CCN(Cc3ccc4c(c3)OCO4)CC2)c1 the results were Mdm2-MdmX inh 0, T cruzi inh -6, Beta cell apopt -6, SKKanGAS inh 0 and CSC inhib -5.
Screening COc1ccc(NC(=O)C(=O)NNC(=O)COc2ccc(OC)cc2)cc1 returned Mdm2-MdmX inh 14, T cruzi inh -20, Beta cell apopt -3, SKKanGAS inh 1 and CSC inhib 6.
CC(C)=CCc1c(O)ccc(C(=O)Cc2ccccc2)c1O was read as Mdm2-MdmX inh 23, T cruzi inh -4, Beta cell apopt 8, SKKanGAS inh 23, CSC inhib 97* and L major viab 13.
`c1ccc(-c2nc(-c3cccnc3)n[nH]2)cc1` gave Mdm2-MdmX inh -20, T cruzi inh -11, Beta cell apopt -5, SKKanGAS inh -2, CSC inhib -21 and L major viab -2.
For COc1ccc(NC(=S)NN(C)C(=S)Nc2ccc(OC)cc2)cc1 the results were Mdm2-MdmX inh 44, T cruzi inh -59, Beta cell apopt 2, SKKanGAS inh -1, CSC inhib 123* and L major viab -2.
For CN1CCN(c2ccc(S(=O)(=O)N3CCCCC3)cc2NC(=O)COc2ccc([N+](=O)[O-])cc2)CC1 the results were Mdm2-MdmX inh 19, T cruzi inh 58*, Beta cell apopt 2, SKKanGAS inh 1 and CSC inhib 10.
Screening CC(=O)CSc1ccc(-c2nc3ccccc3[nH]2)cn1 returned Mdm2-MdmX inh -93, T cruzi inh 5, Beta cell apopt 79*, SKKanGAS inh 9 and CSC inhib 43.
`CCOc1ccc(NC(=O)N(C2CCCCC2)C(C)c2cccnc2)cc1` (stereo not given) gave Mdm2-MdmX inh 13, T cruzi inh 19, Beta cell apopt 2, SKKanGAS inh -2, CSC inhib 12 and L major viab 87*.
Screening CCOC(=O)c1c(-c2ccc(Cl)cc2)csc1NC(=O)CNCc1ccco1 returned Mdm2-MdmX inh -7, T cruzi inh 7, Beta cell apopt 2, SKKanGAS inh 24 and CSC inhib 77*.
